The record followed here is ChEMBL document CHEMBL1124724, “Steroidal A ring aryl carboxylic acids: a new class of steroid 5 alpha-reductase inhibitors” (J Med Chem, 1990).

Each structure is given as a SMILES string.

Target in the first assay: not listed separately
Kind of assay: Inhibition of Steroid 5-alpha-reductase of benign hyperplastic human prostatic tissue. The conditions noted are these: read-out: Ki app. An outline of the steps: (§1)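 Ethyl acetate quench with carrier steroids; product is DHT plus ADIOL from radiolabel split. Ki,app is given as a range over several microsome preparations; >10 000 means under 50% inhibition at top concentration.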
Regarding `CC(C)N(C(=O)[C@H]1CC[C@H]2[C@@H]3CCc4cc(C(=O)O)c(Cl)cc4[C@H]3CC[C@]12C)C(C)C`, the Ki is 35 nM.
Same read-out and setting: in the case of `CC(C)N(C(=O)[C@H]1CCC2C3C=Cc4cc(C(=O)O)ccc4C3CC[C@@]21C)C(C)C` (stereo not given in full) it was 30 nM; in that of `CC(C)N(C(=O)[C@H]1CC[C@H]2[C@@H]3CCc4c(ccc(C(=O)O)c4Br)[C@H]3CC[C@]12C)C(C)C`, 212 nM; in that of `CC(C)N(C(=O)[C@H]1CC[C@H]2[C@@H]3CCc4c(ccc(C(=O)O)c4F)[C@H]3CC[C@]12C)C(C)C`, 10 nM.
On the same count and under the same terms, to `CC(C)N(C(=O)[C@H]1CC[C@H]2[C@@H]3CCc4c(ccc(C(=O)O)c4C#N)[C@H]3CC[C@]12C)C(C)C` belongs 200 nM; to `CC(C)(C)NC(=O)[C@H]1CC[C@H]2[C@@H]3CCc4cc(C(=O)O)ccc4[C@H]3CC[C@]12C`, 43 nM.
On to `CC(C)N(C(=O)[C@H]1CC[C@H]2[C@@H]3CCc4cc(C(=O)O)ccc4[C@H]3CC[C@]12C)C(C)C`, for which the Ki was found to be 20 nM.
For `CC(C)N(C(=O)[C@H]1CC[C@H]2[C@@H]3CCc4cc(C(=O)O)c(Br)cc4[C@H]3CC[C@]12C)C(C)C`, the Ki is 76 nM.
Same read-out and setting: to `CC(C)(C)NC(=O)C1=CCC2C3CCc4cc(C(=O)O)ccc4C3CC[C@]12C` (stereo not given in full) belongs 60 nM; to `Cc1c(C(=O)O)ccc2c1CC[C@@H]1[C@@H]2CC[C@]2(C)[C@@H](C(=O)N(C(C)C)C(C)C)CC[C@@H]12`, 260 nM; to `CC(C)N(C(=O)[C@H]1CC[C@H]2[C@@H]3CCc4cc(C(=O)O)c(C#N)cc4[C@H]3CC[C@]12C)C(C)C`, 65 nM.
As to `CC(C)N(C(=O)[C@H]1CC[C@H]2[C@@H]3CCc4c(ccc(C(=O)O)c4Cl)[C@H]3CC[C@]12C)C(C)C`, the Ki came out at 120 nM.
As to `CC(C)N(C(=O)[C@H]1CCC2c3ccc4cc(C(=O)O)ccc4c3CC[C@@]21C)C(C)C` (stereo not given in full), the Ki stood at 36 nM.
On the same count and under the same terms, to `Cc1cc2c(cc1C(=O)O)CC[C@@H]1[C@@H]2CC[C@]2(C)[C@@H](C(=O)N(C(C)C)C(C)C)CC[C@@H]12` belongs 60 nM.

A further assay concerns the target T1, Steroid 5-alpha-reductase (Rattus norvegicus, UniProt P24008+P31214).
T1 sequence (P24008 whole entry): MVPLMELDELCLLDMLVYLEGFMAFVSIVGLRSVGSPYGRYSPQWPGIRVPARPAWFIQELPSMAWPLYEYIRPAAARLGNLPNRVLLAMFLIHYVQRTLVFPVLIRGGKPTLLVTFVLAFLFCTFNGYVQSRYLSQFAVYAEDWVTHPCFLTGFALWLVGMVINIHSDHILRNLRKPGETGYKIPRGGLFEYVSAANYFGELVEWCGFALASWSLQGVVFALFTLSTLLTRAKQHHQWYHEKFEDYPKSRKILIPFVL
T1 sequence (P31214 whole entry): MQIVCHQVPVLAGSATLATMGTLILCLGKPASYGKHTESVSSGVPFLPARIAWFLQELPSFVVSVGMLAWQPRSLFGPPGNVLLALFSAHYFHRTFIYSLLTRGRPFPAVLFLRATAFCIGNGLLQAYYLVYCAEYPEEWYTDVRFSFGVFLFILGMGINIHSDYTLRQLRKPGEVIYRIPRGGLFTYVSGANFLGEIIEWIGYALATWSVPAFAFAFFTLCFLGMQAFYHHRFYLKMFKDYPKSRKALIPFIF
Put plainly: Inhibition of Steroid 5-alpha-reductase of rat ventral prostate tissue. Type of assay: tissue-based, Prostate gland.
Conditions: not given
A digest of the protocol:
(§2)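 Activity is total 5α-reduced products (DHT + ADIOL) by radiolabel after ethyl acetate extraction. Ki,app is given as a range across microsome preparations; >10 000 means under 50% inhibition at highest concentration.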
On to `CC(C)N(C(=O)[C@H]1CC[C@H]2[C@@H]3CCc4cc(C(=O)O)c(Cl)cc4[C@H]3CC[C@]12C)C(C)C`, for which the Ki app is 200 nM.
With `CC(C)N(C(=O)[C@H]1CCC2C3C=Cc4cc(C(=O)O)ccc4C3CC[C@@]21C)C(C)C` (stereo not given in full), the Ki app worked out at 450 nM.
The molecule `CC(C)N(C(=O)[C@H]1CC[C@H]2[C@@H]3CCc4c(ccc(C(=O)O)c4Br)[C@H]3CC[C@]12C)C(C)C` showed a Ki app of 1900 nM.
Still for that read-out and setting: to `CC(C)N(C(=O)[C@H]1CC[C@H]2[C@@H]3CCc4c(ccc(C(=O)O)c4F)[C@H]3CC[C@]12C)C(C)C` belongs 500 nM; to `CC(C)N(C(=O)[C@H]1CC[C@H]2[C@@H]3CCc4c(ccc(C(=O)O)c4C#N)[C@H]3CC[C@]12C)C(C)C`, greater than 10000 nM.
`CC(C)(C)NC(=O)[C@H]1CC[C@H]2[C@@H]3CCc4cc(C(=O)O)ccc4[C@H]3CC[C@]12C` yielded a Ki app of 150 nM.
The molecule `CC(C)N(C(=O)[C@H]1CC[C@H]2[C@@H]3CCc4cc(C(=O)O)ccc4[C@H]3CC[C@]12C)C(C)C` yielded a Ki app of 356 nM.
On the same count and under the same terms, in the case of `CC(C)N(C(=O)[C@H]1CC[C@H]2[C@@H]3CCc4cc(C(=O)O)c(Br)cc4[C@H]3CC[C@]12C)C(C)C` it was 260 nM.
`CC(C)(C)NC(=O)C1=CCC2C3CCc4cc(C(=O)O)ccc4C3CC[C@]12C` (stereo not given in full) registered a Ki app of 200 nM.
Turning to `Cc1c(C(=O)O)ccc2c1CC[C@@H]1[C@@H]2CC[C@]2(C)[C@@H](C(=O)N(C(C)C)C(C)C)CC[C@@H]12`, the Ki app was 7000 nM.
Consider `CC(C)N(C(=O)[C@H]1CC[C@H]2[C@@H]3CCc4cc(C(=O)O)c(C#N)cc4[C@H]3CC[C@]12C)C(C)C`, for which the Ki app came to 950 nM.
For the molecule `CC(C)N(C(=O)[C@H]1CC[C@H]2[C@@H]3CCc4c(ccc(C(=O)O)c4Cl)[C@H]3CC[C@]12C)C(C)C`, the Ki app is reported as 900 nM.
The same measure, in the same setting: to `CC(C)N(C(=O)[C@H]1CCC2c3ccc4cc(C(=O)O)ccc4c3CC[C@@]21C)C(C)C` (stereo not given in full) belongs 350 nM.
For the molecule `Cc1cc2c(cc1C(=O)O)CC[C@@H]1[C@@H]2CC[C@]2(C)[C@@H](C(=O)N(C(C)C)C(C)C)CC[C@@H]12`, the Ki app worked out at 340 nM.

The target of the next assay is T1, Steroid 5-alpha-reductase. Kind of assay: In vitro inhibition against Steroid 5-alpha-reductase of whole rat ventral prostate tissue expressed as apparent inhibition constant. Type of assay: functional, tissue-based, Prostate gland.
Conditions: not given
A digest of the protocol:
as §2
`CC(C)N(C(=O)[C@H]1CC[C@H]2[C@@H]3CCc4cc(C(=O)O)c(C(=O)O)cc4[C@H]3CC[C@]12C)C(C)C`: the Ki app is given as greater than 10000 nM.

The target in a further assay is T2, 3-oxo-5-alpha-steroid 4-dehydrogenase 2 (Homo sapiens, UniProt P31213).
T2 sequence (P31213 whole entry): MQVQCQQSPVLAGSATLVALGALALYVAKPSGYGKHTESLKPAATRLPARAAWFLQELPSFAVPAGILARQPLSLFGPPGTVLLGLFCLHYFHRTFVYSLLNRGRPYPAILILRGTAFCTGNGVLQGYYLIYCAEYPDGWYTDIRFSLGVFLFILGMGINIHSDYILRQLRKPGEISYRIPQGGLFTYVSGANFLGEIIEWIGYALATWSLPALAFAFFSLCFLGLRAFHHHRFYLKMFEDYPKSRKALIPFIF
Kind of assay: In vitro inhibition against Steroid 5-alpha-reductase of benign hyperplastic human prostatic tissue expressed as apparent inhibition constant. Conditions: read-out: Ki app. Type of assay: functional. An outline of the steps: as §1
Turning to `CC(C)N(C(=O)[C@H]1CC[C@H]2[C@@H]3CCc4cc(C(=O)O)c(C(=O)O)cc4[C@H]3CC[C@]12C)C(C)C`, the Ki was found to be 5000 nM.
